Key:
[1] = test system: Akt and S6K phosphorylation; test: Immunoblot of Akt and S6K phosphorylation in response to insulin in HepG2 cells; format: cell-based, human
Summary of the method: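 HepG2 cells received vehicle or graded concentrations of test compound, then 100 nM insulin for 6 h. Cell lysates were immunoblotted for phosphorylation state and abundance of Akt and S6K.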

SREBP = test: SRE-driven luciferase; format: cell-based, human; conditions: for concentrations giving a significant reduction in SREBP activity: HepG2, SRE-Luc, 100nM insulin 6 h; for effects on cell morphology or growth rate: HepG2 cells, concentrations of the SRE-Luc experiment
Summary of the method: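 Transfection of HepG2 cells used Lipofectamine LTX, with pSRE-Luc plus CMV-driven Renilla luciferase. Cells were serum-starved overnight with vehicle or graded concentrations of test compound, then stimulated with 100 nM insulin for 6 h. Firefly and Renilla luciferase were read by dual-reporter assay. Data were normalised to vehicle-treated samples; n=3, mean ± SD.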

[2] = In vivo pharmacologic and pharmacokinetic properties
SREBP-1c maturation = test: Immunoblot of precursor and mature SREBP-1c in HepG2 cells; format: cell-based, human
Summary of the method: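 HepG2 cells expressing GFP or 3xFlag-tagged precursor SREBP-1a or SREBP-1c were treated with test compound (30 and 50 μM), then 100 nM insulin for 6 h. Whole-cell lysate and nuclear extract were immunoblotted for precursor and mature SREBP-1c, and the mature:precursor ratio was determined.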

[3] = test system: high-fructose diet (HFrD) fed rats; test: High-fructose diet Sprague-Dawley rats, oral dosing once/day for one week; format: in vivo
HFrD-fed rats = test: High-fructose diet Sprague-Dawley rats, oral dosing once/day for 90 days; format: in vivo, rat
casein kinase 2α = test: In vitro protein kinase activity assay, casein kinase 2α; format: biochemical, human; conditions: PASK vs casein kinase 2α2
[4] = test system: SREBP-1 maturation in liver; test: High-fat and high-fructose diet rats, liver SREBP-1 maturation immunoblot; format: in vivo, rat; conditions: 10, 30 and 100 mg/kg; treated for the last 3 weeks of 18 weeks diet
Summary of the method: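 Rats were fed a high-fat plus high-fructose diet for 18 weeks and dosed once daily by oral gavage with vehicle or test compound over the final 3 weeks. Vehicle was 0.5% methylcellulose, 0.025% Tween-80 in water, with compound ground to a suspension. Animals were fasted 24 h and refed 12 h. Whole liver lysate and nuclear extract were immunoblotted for precursor and mature SREBP-1 plus control proteins.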

Rat primary hepatocytes [5] = test: 14C-acetate incorporation into lipids in rat primary hepatocytes; format: cell-based
Summary of the method: (§1)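 HepG2 cells or rat primary hepatocytes were pre-treated overnight in serum-free medium with vehicle or 10 μM test compound. They then got fresh medium with vehicle or […] test compound plus 100 nM insulin for 6 h, labelled with 10 μCi/ml [1-14C]-acetate for the last 4 h. Lysis was in 0.5% Triton X-100, lipids were extracted with chloroform:methanol 2:1, and the organic phase was scintillation-counted. Counts were normalised to lysate protein; n=3, mean ± SD.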

HepG2 cells = test: 14C-acetate incorporation into lipid; format: cell-based, human; conditions: 10 μM, HepG2, 14C-acetate
Summary of the method: as §1

50 other protein kinases = test: In vitro specificity panel of 50 other protein kinases; format: biochemical, human; conditions: 100μM
Rat primary hepatocytes [6] = test: qRT-PCR of SREBP-1c target genes in insulin-stimulated rat primary hepatocytes; format: cell-based
Summary of the method: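 Rat primary hepatocytes were isolated, plated, and pre-treated 16 h with DMSO or test compound, then stimulated with insulin or vehicle over a 12 h time course. FASN, GCK and SREBP-1c mRNAs were measured by qRT-PCR, normalised to r36B4, with the vehicle-treated unstimulated group set as 1; n=3, mean ± SEM.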

PASK = PASK (Homo sapiens, UniProt Q96RG2); test: In vitro protein kinase activity assay, purified PASK; format: biochemical; conditions: 100μM
Sequence of PASK (Q96RG2 whole entry): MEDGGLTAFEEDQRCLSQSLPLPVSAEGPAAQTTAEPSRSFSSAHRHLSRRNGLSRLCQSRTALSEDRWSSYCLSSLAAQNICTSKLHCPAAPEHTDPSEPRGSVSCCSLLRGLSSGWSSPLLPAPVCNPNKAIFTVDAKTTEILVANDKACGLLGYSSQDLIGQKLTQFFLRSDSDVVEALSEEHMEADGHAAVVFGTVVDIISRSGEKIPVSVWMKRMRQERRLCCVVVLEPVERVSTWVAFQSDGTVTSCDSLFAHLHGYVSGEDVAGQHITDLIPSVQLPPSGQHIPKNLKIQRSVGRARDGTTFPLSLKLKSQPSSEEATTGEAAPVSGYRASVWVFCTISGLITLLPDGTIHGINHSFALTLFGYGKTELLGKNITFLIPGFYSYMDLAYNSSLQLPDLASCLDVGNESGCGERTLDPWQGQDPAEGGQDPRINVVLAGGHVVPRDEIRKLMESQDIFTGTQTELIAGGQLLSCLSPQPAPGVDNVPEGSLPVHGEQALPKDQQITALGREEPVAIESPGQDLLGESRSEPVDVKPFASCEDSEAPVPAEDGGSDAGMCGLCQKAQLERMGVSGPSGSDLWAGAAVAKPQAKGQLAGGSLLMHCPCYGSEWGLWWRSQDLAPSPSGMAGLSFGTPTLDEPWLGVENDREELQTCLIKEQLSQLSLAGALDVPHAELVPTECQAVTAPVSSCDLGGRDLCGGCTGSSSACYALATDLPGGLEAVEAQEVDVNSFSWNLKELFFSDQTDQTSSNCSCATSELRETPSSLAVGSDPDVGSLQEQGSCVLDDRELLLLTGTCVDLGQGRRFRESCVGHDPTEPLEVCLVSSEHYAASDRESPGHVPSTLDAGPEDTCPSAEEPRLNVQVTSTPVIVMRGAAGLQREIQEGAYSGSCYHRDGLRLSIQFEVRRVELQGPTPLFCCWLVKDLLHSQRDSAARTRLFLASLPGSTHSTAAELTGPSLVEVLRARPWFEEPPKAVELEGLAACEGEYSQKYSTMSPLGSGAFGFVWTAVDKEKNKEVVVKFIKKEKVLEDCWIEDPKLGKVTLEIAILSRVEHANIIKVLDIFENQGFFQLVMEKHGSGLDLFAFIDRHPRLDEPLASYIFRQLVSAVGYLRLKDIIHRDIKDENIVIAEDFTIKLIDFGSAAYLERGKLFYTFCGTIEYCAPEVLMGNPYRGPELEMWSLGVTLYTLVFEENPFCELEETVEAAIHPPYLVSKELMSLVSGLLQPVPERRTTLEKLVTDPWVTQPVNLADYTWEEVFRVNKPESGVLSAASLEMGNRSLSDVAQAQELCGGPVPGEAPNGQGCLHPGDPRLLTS
Summary of the method: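 Purified PASK kinase activity measured with vehicle or test compound at the indicated concentrations. Activity is expressed as percent of vehicle-treated activity.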

adipose tissue = conditions: accompanied by decreased expression of SREBP-1; ref Pereira et al., 2013; cited from earlier work

CC(C)N(C)c1nc2cc(C(=O)O)ccc2nc1-c1ccc(F)cc1 [BioE-1115]
phosphorylation of Akt or S6K in response to insulin [1]: neither compound impaired | concentrations giving a significant reduction in SREBP activity (SREBP): above 10 μM | effects on cell morphology or growth rate (SREBP): without any observable effects | in vivo pharmacologic and pharmacokinetic properties relative to BioE-1197 [2]: more favorable | SREBP-1c maturation (mature:precursor SREBP-1c ratio) (SREBP-1c maturation; 30 and 50μM): suppressed | hepatic expression of SREBP-1c target genes ([3]; 1 or 3 mg/kg oral once/day, one week): no difference from vehicle-treated rats | hepatic expression of Gpat1, Fasn and all other SREBP-1c target genes analyzed ([3]; 10, 30 and 100 mg/kg oral once/day, one week): dose-dependent suppression | HOMA-IR ([3]; calculated measure of insulin resistance): decreased in a dose-dependent manner | hepatic SREBP-1c and SREBP-1a mRNA ([3]; highest doses): modestly decreased | body weight ([3]; oral once/day, one week): Neither dose of BioE-1115 caused a significant change | hepatic TAG ([3]; oral once/day, one week): decrease | hepatic expression of HMG-CoA synthase 1 and SREBP-2 ([3]; oral once/day, one week): induced in a dose-dependent manner | liver weight ([3]; oral once/day, one week): Neither dose of BioE-1115 caused a significant change | serum TAG ([3]; oral once/day, one week): decreased in a dose-dependent manner | serum cholesterol ([3]; oral once/day, one week): basically unaffected | serum glucose ([3]; oral once/day, one week): significant decrease | serum insulin levels ([3]; oral once/day, one week): slightly lower | hepatic Fasn and Acc1 expression (HFrD-fed rats; 3 mg/kg, 90 days): significantly suppressed | hepatic Fasn and Acc1 expression (HFrD-fed rats; 10, 30 and 100 mg/kg, 90 days): restored to that in normal chow fed animals | serum glucose levels as measured by glycated hemoglobin (HbA1c) (HFrD-fed rats; 90-day study): decreased | expression of SREBP-1c or its target genes in abdominal fat (HFrD-fed rats; 90 days): no significant differences | expression of SREBP-1c or its target genes in gastrocnemius muscle (HFrD-fed rats; 90 days): no significant differences | body weight (HFrD-fed rats; after 51 days of dosing): no drug-dependent difference | body weight (HFrD-fed rats; after 90 days of dosing): no drug-dependent difference | serum triglycerides (HFrD-fed rats; after 90 days of treatment): significant dose-responsive decrease | overt toxicity upon extended treatment (HFrD-fed rats; doses 10–30 fold higher than those required for significant effects on lipogenic gene expression and serum triglycerides): no overt toxicity | serum triglycerides (HFrD-fed rats; interim timepoint of 45 days): significant dose-responsive decrease | fold more potent as an inhibitor of PASK than of casein kinase 2α2 (casein kinase 2α): roughly 2500 fold | SREBP-1 maturation in liver [4]: suppressed

C[C@H]1CCCN1c1nc2cc(C(=O)O)ccc2nc1-c1ccc(F)cc1 [BioE-1197]
insulin-induced increase in lipogenesis (14C-acetate incorporation into lipids) (Rat primary hepatocytes [5]): completely abolished | phosphorylation of Akt or S6K in response to insulin [1]: neither compound impaired | concentrations giving a significant reduction in SREBP activity (SREBP): > 3 µM | effects on cell morphology or growth rate (SREBP): without any observable effects | decrease in 14C incorporation into lipids (HepG2 cells): ~ 60% | activity of the majority of the 50 kinases (50 other protein kinases): either unaffected or only modestly inhibited | number of other kinases substantially inhibited (50 other protein kinases; of 50 kinases other than PASK): 8 | mRNA encoding SREBP-1c (Rat primary hepatocytes [6]; basal and insulin-stimulated conditions): significant decrease | insulin-induced increase in FASN and GCK mRNAs (Rat primary hepatocytes [6]; pre-treated 16 h, insulin over 12 h timecourse): either blunted or abolished | suppression of SREBP-1c maturation compared with BioE-1428 (SREBP-1c maturation; quantified over five independent experiments): significantly more efficacious | hepatic expression of the gene encoding HMG-CoA reductase ([3]; oral once/day, one week): significantly decreased | PASK activity at extremely high concentration (PASK): essentially completely inactivated

CO[C@H]1C[C@@H]2CC[C@@H](C)[C@@](O)(O2)C(=O)C(=O)N2CCCC[C@H]2C(=O)O[C@H]([C@H](C)C[C@@H]2CC[C@@H](O)[C@H](OC)C2)CC(=O)[C@H](C)/C=C(\C)[C@@H](O)[C@@H](OC)C(=O)[C@H](C)C[C@H](C)/C=C/C=C/C=C/1C [rapamycin]
lipogenesis in adipose tissue (adipose tissue): decreased lipogenesis

Reference: PMC4112965 (Cell reports, 2014)
